Measured values from ChEMBL document CHEMBL1154144, “Semisynthesis and antiplasmodial activity of the quinoline alkaloid aurachin E” (J Nat Prod, 2008).
In brackets after ≈: the same amount, converted by molar mass. Activity calls are given as the source filed them. No cut-off for these calls is given here.

Key:
L929 = assay: Cytotoxicity against mouse L929 cells after 5 days by MTT assay; type: cell-based; conditions: L929, 120 h
How it was run: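 L929 mouse fibroblasts were exposed to serial compound dilutions, and metabolic activity was read by MTT after 5 days.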

[1] = Inhibition of respiration in bovine heart submitochondrial particles assessed as NADH oxidation; type: functional, Bos taurus
Plasmodium falciparum [2] = assay: Antiplasmodial activity against Plasmodium falciparum D6 clone after 48 hrs; type: functional, organism-based; conditions: D6, 48 h
Plasmodium falciparum [3] = assay: Antiplasmodial activity against Plasmodium falciparum W2 after 48 hrs; type: functional, organism-based; conditions: W2, 48 h
Plasmodium berghei [4] = assay: Antimalarial activity against Plasmodium berghei infected in mice (Mus musculus)
Plasmodium berghei [5] = assay: Antimalarial activity against Plasmodium berghei infected in mice (Mus musculus) at 100 mg/kg; type: functional

| Compound | IC50 (L929) [µg/mL] | IC50 [1] [µg/mL] | IC50 (Plasmodium falciparum [2]) [µg/mL] | IC50 (Plasmodium falciparum [3]) [µg/mL] | ED90 (Plasmodium berghei [4]) [mg/kg] | Activity (Plasmodium berghei [5]) |
| --- | --- | --- | --- | --- | --- | --- |
| CC(C)=CCC/C(C)=C/CC/C(C)=C/Cc1c(O)c(C)[n+]([O-])c2ccccc12 [AURACHIN B] | 3.2 (≈ 8.43 µM) | 0.014 (≈ 0.0369 µM) | 0.078 (≈ 0.206 µM) | 0.036 (≈ 0.0949 µM) |  |  |
| CC(C)=CCC/C(C)=C/CC/C(C)=C/Cc1c(C)[nH]c2ccccc2c1=O [AURACHIN D] | 1.3 (≈ 3.58 µM) | 0.018 (≈ 0.0495 µM) | 0.25 (≈ 0.688 µM) | 0.37 (≈ 1.02 µM) |  |  |
| CC(C)=CCC/C(C)=C/CC/C(C)=C/Cc1c(C)n(O)c2ccccc2c1=O [AURACHIN C] | 1.8 (≈ 4.74 µM) | 0.016 (≈ 0.0422 µM) | 0.0009 (≈ 0.00237 µM) | 0.026 (≈ 0.0685 µM) |  |  |
| C[C@@H]1CC[C@H]2[C@@H](C)C(=O)O[C@@H]3O[C@@]4(C)CC[C@@H]1[C@]32OO4 [ARTEMISININ] | > 40 | > 8.1 | 0.0011 (≈ 0.0039 µM) | 0.00043 (≈ 0.00152 µM) |  |  |
| CCN(CC)CCCC(C)Nc1ccnc2cc(Cl)ccc12 (stereo not drawn) [CHLOROQUINE] | 14 (≈ 43.8 µM) | > 8.1 |  |  | 2.8 |  |
| CC(C)=CCC/C(C)=C/CC/C(C)=C/Cc1c(C)n2c(=O)[nH]c3cccc(c1=O)c32 [AURACHIN E] | 25 (≈ 61.8 µM) | 1.1 (≈ 2.72 µM) | 0.0004 (≈ 0.000989 µM) | 0.013 (≈ 0.0321 µM) |  | inactive |
| CC(C)=CCC/C(C)=C/CCC(C)(O)C1Cc2c(c(C)[n+]([O-])c3ccccc23)O1 (stereo not drawn) [AURACHIN A] | 1.4 (≈ 3.54 µM) | 0.028 (≈ 0.0708 µM) | > 12 | > 12 |  |  |
